Source: PubChem
Most compounds without a hit are left out; they make up all but 9.5% or so of the library.
mHtt clearance: compounds clearing mutant huntingtin protein. inhibition, % at 1.5 µM. 47,000 tested, 0.42% active. HeLa Exon1htt(103Q)mCFP, aggregate imaging; zero = plate's median compound well. AID 853;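 active means inhibition of aggregate fluorescence above about 70%, also judged a hit by eye on the cell image, limit read from the data, passing the limit was not always enough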;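 further: cells exposed to compound for three days before fixation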
M1 antagonist: antagonists of rat M1 muscarinic receptor; P08482; CHO-M1 cells, Fluo-4 calcium, ACh EC80 antagonist mode; active compounds read low; B-score at 10 µM; 64,000 tested, 3.4% active;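 active means calcium fluorescence response, raw or row-and-column corrected B-score, differing from the plate sample mean either way at a set confidence level, mostly lower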
HEK293 NFkB inh: lowers PMA/ionomycin-induced NF-kB signal in HEK293 cells; HEK-293 NF-kB luciferase reporter, luminescence; inhibition, % at 3 µM; 62,000 tested, 0.21% active; AID 465;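 active means inhibition above the mean of all tested compounds plus 3 SD, cut at about 40% in these data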
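System: NF-kB luciferase reporter HEK-293 cells | Replication: Single test | Control set: DMSO vs reference inhibitor | Evaluation: % inhibition | Schedule: 1 h pretreatment, 16 h stimulation, 37 °C | Probe or stimulus: PMA with ionomycin | Compound dosing: One dose, 3 µM | Detection: Luciferase luminescence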
Jurkat viability: cytotoxic compounds reducing Jurkat cell viability | Jurkat E6.1 viability, ATP luminescence, 48 h | inhibition, % at 4 µM | 56,000 tested, 1.2% active;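 active means inhibition above the mean inhibition of all tested compounds plus 3 SD, cut at about 28% in these data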
D1 mod: allosteric modulators of human D1 dopamine receptor; P21728; HEK293 D1, CRE-luciferase, dopamine EC30 potentiation; actives deviate in either direction; B-score at 10 µM; 58,000 tested, 5.9% active;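 active means luminescence count or its row- and column-corrected plate score outside the 99.7% band of the plate's sample wells, on either side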
Target sequence (P21728 whole entry, looked up): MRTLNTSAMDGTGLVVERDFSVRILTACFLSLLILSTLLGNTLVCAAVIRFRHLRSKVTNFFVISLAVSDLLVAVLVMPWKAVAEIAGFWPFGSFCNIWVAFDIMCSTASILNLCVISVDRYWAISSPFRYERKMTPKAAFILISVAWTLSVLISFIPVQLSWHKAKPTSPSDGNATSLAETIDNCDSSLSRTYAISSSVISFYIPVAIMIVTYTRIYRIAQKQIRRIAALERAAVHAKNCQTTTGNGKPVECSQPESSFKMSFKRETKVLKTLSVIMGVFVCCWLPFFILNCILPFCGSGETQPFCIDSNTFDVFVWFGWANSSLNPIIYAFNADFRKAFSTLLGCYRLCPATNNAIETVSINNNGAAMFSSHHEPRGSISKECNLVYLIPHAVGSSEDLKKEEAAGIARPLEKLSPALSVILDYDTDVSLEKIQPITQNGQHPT
M1 ag: activates the M1 muscarinic receptor | CHO-M1 cells, Fluo-4 calcium fluorescence, agonist mode; active compounds read high | B-score at 10 µM | 64,000 tested, 3% active | AID 626;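 active means fluorescence rise, raw or as B-score row- and column-corrected plate score, outside the 99.7% band of its plate's samples, either direction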
M1 antag conf: M1 muscarinic receptor (rat) antagonism, confirmed; shares compounds with M1 antagonist; CHO-M1 cells, Fluo-4 calcium, ACh EC80 antagonism; active compounds read low; calcium response (max-min fluorescence) at 10 µM; 1,700 tested, 43% active; AID 677;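 active means calcium response below the same-plate mean of wells given acetylcholine alone at its 80%-effect dose, minus 3 SD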
mGluR4 antag: acts on human mGluR4 in M1 antagonist selectivity test; 1,700 tested, 0.9% active; fluorescence response (max-min) at 10 µM; CHO-mGluR4 calcium flux, Fluo-4 fluorescence, glutamate EC80; active compounds read low; shares compounds with M1 antagonist;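 active means fluorescence response below the plate's average for near-maximal glutamate wells, less 3 SD of those wells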;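 further: raw unnormalized fluorescence span taken in the window right after glutamate addition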
Each line names hits and unclear results; the compound was inactive in the other large screens (follow-up assays come after a bar, where shown).

Cc1onc(-c2ccccc2Cl)c1C(=O)Nc1ccc(-n2nncc2C(C)(C)C)cc1	none (no result: mHtt clearance, Jurkat viability, D1 mod)
CC1=CC(C)(C)N2C(=O)C3(SCC(=O)N3c3ccc(O)cc3)c3cc(C)cc1c32 (stereo unspecified)	none (no result: mHtt clearance)
Cc1nn(Cc2ccc(C(=O)Nc3nccs3)cc2)c(C)c1Cl	none
COc1ccc(/C(CC2(O)C(=O)Nc3ccccc32)=N\O)cc1 (stereo unspecified)	M1 antagonist -2.52 (no result: mHtt clearance, D1 mod) | M1 antag conf inactive | mGluR4 antag inactive
C1CCC(CNc2c3c(nc4nnnn24)CCCC3)CC1	M1 antagonist -2.94 (no result: mHtt clearance, Jurkat viability, D1 mod) | M1 antag conf inactive | mGluR4 antag inactive
COc1cc(-c2cc(C(=O)N3CCN(c4ccccn4)CC3)c3ccccc3n2)cc(OC)c1OC	M1 antagonist -3.77, D1 mod -3.97 (no result: mHtt clearance) | M1 antag conf inactive | mGluR4 antag inactive
[O-][N+]1=c2ccc(Nc3ccccc3)cc2=NC12CCCCC2	none
CCNC(=O)NC(=O)C(C)Sc1ccc2c(c1)OCCO2 (stereo unspecified)	none (no result: M1 antagonist, HEK293 NFkB inh, Jurkat viability, D1 mod, M1 ag)
CCC(=O)c1ccc(OCC(O)CN(C)C2CCCCC2)cc1 (stereo unspecified)	M1 antagonist -5.47 (no result: mHtt clearance) | M1 antag conf 480 | mGluR4 antag inactive
CCOC(=O)N1CCN(C(=O)c2ccc3c(c2)ncn3C2CCCC2)CC1	M1 antagonist -2.3 | M1 antag conf inactive | mGluR4 antag inactive
Cc1ccc2c(c1)c1c(n2CC(O)Cn2c(C)nc3ccccc32)C(=O)CCC1 (stereo unspecified)	none (no result: mHtt clearance)
O=C(NCc1ccc2c(c1)OCO2)C1CCCN1C(=O)Nc1cccc(Cl)c1 (stereo unspecified)	none
CC(=O)Nc1ccc(S(=O)(=O)N2CCN(c3nc(NC4CCCC4)c4ccccc4n3)CC2)cc1	M1 antagonist -2.8 (no result: mHtt clearance, D1 mod) | M1 antag conf 514 | mGluR4 antag inactive
CCOC(=O)c1nnc2cc(-c3ccccc3)nn2c1C	M1 antagonist -2.6 | M1 antag conf inactive | mGluR4 antag inactive
Cn1c(N)c(C(=O)COC(=O)C2(c3cccc(F)c3)CCCC2)c(=O)n(C)c1=O	M1 antagonist -2.77 | M1 antag conf inactive | mGluR4 antag inactive
CCN(CC)C(=O)C1CCCN(Cc2ccc(N(C)C)cc2)C1 (stereo unspecified)	none (no result: mHtt clearance)
C=CCSc1nnc2c(n1)OC(c1cccnc1)N(C(C)=O)c1ccccc1-2 (stereo unspecified)	M1 antagonist -4.2 (no result: D1 mod) | M1 antag conf 373 | mGluR4 antag inactive
COc1ccc(-c2noc(CN(C)S(=O)(=O)c3ccccc3)n2)cc1OC	none
Cc1ccc(S(=O)(=O)Cc2ccc(C(=O)N3CCCCCC3)o2)cc1	none (no result: mHtt clearance)
O=C(c1ccc(S(=O)(=O)N2CCCCCC2)cc1)N1CCN(c2ccccn2)CC1	M1 antagonist -2.1 | M1 antag conf 507 | mGluR4 antag inactive
Cc1ccc2ccc(S(=O)(=O)n3nc(C)cc3C)cc2c1	M1 antagonist -2 | M1 antag conf 443 | mGluR4 antag inactive
CCN(CC)C(=O)C1CCCN(C/C=C/c2ccccc2)C1 (stereo unspecified)	M1 antagonist -2.7 | M1 antag conf inactive | mGluR4 antag inactive
CN1CCN(c2oc(-c3ccco3)nc2S(=O)(=O)c2ccccc2)CC1	none (no result: mHtt clearance)
Cc1ccc(-c2nn(CC(=O)NCCN3CCOCC3)c(=O)c3ccccc23)cc1	M1 antagonist -2.5 | M1 antag conf inactive | mGluR4 antag inactive
CCCCNS(=O)(=O)c1ccc2nc(SCC(=O)c3ccccc3OC)[nH]c2c1	none (no result: M1 antagonist, HEK293 NFkB inh, Jurkat viability, D1 mod, M1 ag)
COC(=O)c1cc(Br)c(=O)n(CCC2=CCCCC2)c1	none
NC(=O)C1(N2CCCCC2)CCN(C(=O)CSc2nc(C(F)(F)F)cc(=O)[nH]2)CC1	M1 antagonist -3.54 | M1 antag conf inactive | mGluR4 antag inactive
OC(COCc1ccco1)CN1CCN(C(c2ccccc2)c2ccccc2)CC1 (stereo unspecified)	M1 antagonist -16.6 (no result: mHtt clearance) | M1 antag conf 123 | mGluR4 antag inactive
O=C1CC(N2CCN(C/C=C/c3ccccc3)CC2)C(=O)N1Cc1cccs1 (stereo unspecified)	M1 antagonist -19 | M1 antag conf 23 | mGluR4 antag inactive
CCOc1ccc2nc(N3CCC(C(=O)N4CCN(c5ccccn5)CC4)CC3)sc2c1	M1 antagonist -2.4, Jurkat viability 35 (no result: mHtt clearance, D1 mod) | M1 antag conf inactive | mGluR4 antag inactive
CCn1c(SCC(=O)Nc2c(C)n(C)n(-c3ccccc3)c2=O)nnc1-c1cccc(C)c1	M1 antagonist -1.9 (no result: mHtt clearance) | M1 antag conf inactive | mGluR4 antag inactive
CCCCn1nc(C(=O)O)ccc1=O	none (no result: mHtt clearance)
O=c1[nH]c2ccccc2n1CCC1CCCCC1	none (no result: M1 antagonist, HEK293 NFkB inh, Jurkat viability, D1 mod, M1 ag)
Cc1ccccc1N(CC(=O)NCCc1ccccc1)C(=O)c1ccc(N2CCCC2)nc1	M1 antagonist -4.61 (no result: D1 mod) | M1 antag conf inactive | mGluR4 antag inactive
COC(=O)c1ccc(OCC(O)CN2CCC(C)CC2)cc1 (stereo unspecified)	M1 antagonist -3.52 | M1 antag conf inactive | mGluR4 antag inactive
O=C(COC(=O)CCNS(=O)(=O)c1ccc(Cl)cc1)NCc1ccco1	M1 antagonist -2.82 | M1 antag conf inactive | mGluR4 antag inactive
O=C1CC(c2ccc(Cl)cc2)CC(O)=C1C=NCCN1CCNCC1 (stereo unspecified)	M1 antagonist -5.3 (no result: mHtt clearance, Jurkat viability) | M1 antag conf 512 | mGluR4 antag inactive
O=C(Nc1ccc2nc(-c3cccs3)c(-c3cccs3)nc2c1)N1CCOCC1	M1 antagonist -12 (no result: mHtt clearance) | M1 antag conf 138 | mGluR4 antag inactive
O=C(CN(Cc1ccccc1)C(=O)c1ccco1)NCc1ccc(F)cc1	none
Cc1cc(NC(=O)CN2CCN(Cc3ccccc3)CC2)nc2c1c(=O)oc1ccccc12	M1 antagonist -2.41 (no result: mHtt clearance) | M1 antag conf inactive | mGluR4 antag inactive
Cc1ccc2nc(NC3=NCN(C4CCCCC4)CN3)nc(C)c2c1	none (no result: mHtt clearance)
CCOc1ccc(Nc2nc(Cc3nnc(SCC(N)=O)o3)cs2)cc1	M1 antagonist -1.69 (no result: mHtt clearance, Jurkat viability) | M1 antag conf inactive | mGluR4 antag inactive
O=C(CSc1ncn[nH]1)N1CCN(c2nnc(-c3ccccc3)c3ccccc23)CC1	M1 antagonist -2.9 (no result: mHtt clearance) | M1 antag conf 497 | mGluR4 antag inactive
COc1cc(CC(=O)Nc2nccs2)cc(OC)c1OC	none (no result: mHtt clearance)
Cc1sc2c(c1C)c(=O)nc1n2Cc2ccccc2-1	none (no result: M1 antagonist, HEK293 NFkB inh, Jurkat viability, D1 mod, M1 ag)
CCOC(=O)C1=C(c2ccccc2)Nc2ncnn2C1c1cccc(OC)c1OC (stereo unspecified)	none (no result: mHtt clearance)
COC(=O)c1[nH]c2ccc(Br)cc2c1NC(=O)CN1CCN(C2CCCCC2)CC1	M1 antagonist -7.5 | M1 antag conf 324 | mGluR4 antag inactive
